Insulin prom act = TRM-6 insulin promoter activation. TRM-6 cells, insulin promoter eGFP reporter, imaging; plate-scaled: unstimulated 0, stimulated control 100. activation, % at 2 µM. actives 0.81% (n = 130,000). AID 1296;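 active = activation at 2 µM above a set limit, confirmed on inspection of the cell images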;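 also: share of cells whose green reporter signal exceeds an intensity cutoff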
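Test system: human fetal islet-derived TRM-6 cells with tamoxifen-inducible insulin promoter–eGFP reporter; schedule: overnight tamoxifen, then two-day compound incubation at 37 °C; measured by: high-content imaging of fixed cells with Hoechst nuclear stain; evaluation: percent cells above green-intensity threshold, converted to percent activation versus plate controls; control set: stimulated and unstimulated wells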
Starred values were filed as active, the others as inactive. The full list was thinned out, with hits kept by preference.

SMILES | Insulin prom act
O=S(=O)(c1ccc2nc(SCc3cccc(Cl)c3)[nH]c2c1)N1CCOCC1 | -2
CCn1nc(C(=O)Nc2nc3ccccc3[nH]2)c2ccccc2c1=O | 108
CC(C)(C)C1CCC(OC(=O)C[N+]2(C)CCCCC2)CC1 (configuration not stated) | 200*
COC(=O)c1c(Oc2nc(OC)cc(OC)n2)cccc1Oc1nc(OC)cc(OC)n1 | -5
S=c1[nH]nc(-c2ccc3ccccc3n2)n1Cc1ccccc1 | -7
CCCCCCCCOC(=O)CCn1[nH]c(=O)c2ccccc2c1=O | 0
O=c1c2ccsc2ncn1Cc1ccccc1F | 10
Cc1ccccc1N1C(=O)CN(Cc2sccc2C)C1=S | 84*
COc1ccccc1NC(=O)CCc1nc(-c2ccccc2F)no1 | 305*
COc1ccc(-c2c(=O)n(OCc3ccccn3)c3ccccc3[n+]2[O-])cc1OC | -10
Cc1ccc(C)n1-c1ccc(C(=O)NN=C2CCCC2)cc1 | -9
COc1ccc(/C(N)=N/OC(=O)Cc2ccc(OC)c(OC)c2)cc1 | 210*
Clc1ccccc1Nc1nc(-c2cccnc2)cs1 | 358*
Cn1cc(C(=O)Nc2ccc(F)c(F)c2)cn1 | 4
O=C(CNS(=O)(=O)c1ccc(Br)cc1)N1CCN(c2ccc(F)cc2)CC1 | 354
Cc1cc(C)nc(NS(=O)(=O)c2ccc(NC(=O)c3ccc4c(c3)OCCO4)cc2)n1 | 5
O=C(Cn1c(C(F)(F)F)nc2ccccc21)c1ccc(F)cc1 | 84*
O=S(=O)(NC(=S)NC1CCCCC1)c1ccc(Br)cc1 | -10
CCN1C(=O)c2cccc3c(S(=O)(=O)Nc4ccccc4OC)ccc1c23 | 109
O=c1cc(NS(=O)(=O)c2ccccc2)nc(SCc2ccc(Cl)cc2)[nH]1 | -8
O=C1C(Cl)=C(Nc2ccc(F)cc2)C(=O)N1CCc1ccccc1 | 171
Cc1nc2nc[nH]n2c(=O)c1CCC(C)C | 0
O=S(=O)(NC1CCCCC1NS(=O)(=O)c1ccc(F)cc1)c1ccc(F)cc1 (configuration not stated) | 513*
O=C(Nc1nnc(C2CCCC2)s1)C1CCC1 | -3
CCCCNC(=S)N(Cc1c(C)noc1C)c1ccccc1 | -6
SMILES | Insulin prom act
O=C(CSc1nnc2ccccn12)Nc1ccccc1C(=O)O | -3
NS(=O)(=O)c1cccn1-c1ncc(C(F)(F)F)cc1Cl | -7
Cc1ccc(OCC(=O)NNC(=O)c2cccnc2)cc1C | 7
COc1cccc(OC)c1C(=O)OCC(=O)NCC(C)C | 0
Cc1cccc(C)c1OC(=O)C(c1ccccc1)c1ccccc1 | 7
O=C(COC(=O)CNC(=O)c1ccccc1F)Nc1cccc(S(=O)(=O)N2CCCCCC2)c1 | 114
CCOc1ccc2nc(SCC(=O)NC(=O)C(C)C)sc2c1 | -100
CCOc1ccc(C(=O)NCC(=O)OCc2c(F)cccc2Cl)cc1 | 193
CCCc1cc(NCc2ccccn2)n2c(nc3ccccc32)c1C#N | 0
COCC(=O)Nc1ccc(C(C)C)cc1 | 0
COc1cc(NS(=O)(=O)c2ccc(Br)s2)cc(OC)c1 | 257
Cc1cccc(-c2nc(CN3CCCC(C(=O)NC4CCC(C)CC4)C3)c(C)o2)c1 (configuration not stated) | 136*
Cc1ccc2nc(SCC(=O)NNC(=O)c3ccccc3)[nH]c2c1 | 0
Cc1ccc(S(=O)(=O)NC(c2ccccc2)C(C)C(=O)n2nc(C)cc2C)cc1 (configuration not stated) | 117*
COc1ccc(NC(=O)COC(=O)C2CC3C=CC2C3)cc1 (configuration not stated) | -79
Cc1ccc(C)c(NC(=S)N2CCCCC2CO)c1 (configuration not stated) | 0
C/C(=N\NC(=O)c1cccc(Cl)c1)c1cccc(NC(=O)C(C)C)c1 | 3
CCOC(=O)NN1C(=O)c2ccccc2NC1c1ccc(OC)cc1OC (configuration not stated) | 0
O=S(=O)(NCc1cccnc1)c1ccc(Cl)c(Cl)c1 | -9
COc1ccccc1Nc1cc(C(=O)N2CCc3ccccc3C2)c2ccccc2n1 | 8
CC(=O)c1ccc(NC(=O)c2cccs2)cc1 | -3
CCCn1c(=O)n(C)c(=O)c2c(SCC(=O)NCc3ccco3)nc(C3CC3)nc21 | -3
COc1ccc(/C=N/NS(=O)(=O)c2ccccc2)cc1OS(=O)(=O)c1ccc(C)cc1 | -7
CCc1ccc(C(C(=O)NC(C)(C)CC)N(Cc2ccco2)C(=O)Cn2nnc3ccccc32)cc1 (configuration not stated) | 360
COc1ccccc1N1CCN(C(CNS(=O)(=O)c2ccccc2)c2cccnc2)CC1 (configuration not stated) | -10
SMILES | Insulin prom act
Cc1ccc(-n2c(=O)c3ccccc3n(CC(=O)C(C)(C)C)c2=O)cc1 | -3
O=C(COC(=O)c1ccccc1Cl)NC(=O)NCc1ccccc1 | 8
C=CCNC(=O)CC1C(=O)NCCN1Cc1c(F)cccc1Cl (configuration not stated) | 4
FC(F)(F)c1nnc2c(Sc3ccccc3)nc3ccc(Cl)cc3n12 | -7
CCCn1nnc(NC(=O)c2ccc(Br)cc2)n1 | -79
CCOC(=O)/C(C#N)=C\c1ccc(OCC(=O)Nc2ccc(C)cc2C)c(OC)c1 | 8
CCCN(CCC)C(=O)CSc1nc2ccccc2c(=O)n1C1CCCC1 | 257
Cc1nnc(NC(=O)c2cccc(S(=O)(=O)N3CCOCC3)c2)s1 | -6
Cc1ccc(-c2nnn(CC(=O)N(CC(=O)NC(C)C)c3cnc4ccccc4c3)n2)o1 | -71
COc1ccc(N2C(=O)c3ccc(C(=O)OC(C)C)cc3C2=O)cc1 | -64
COCC(=O)NC1CC2CCC(C1)N2C(=S)Nc1ccccc1C(=O)OC (configuration not stated) | 0
Cc1cc(N2C(=O)CC(N3CCN(c4ccc(C(=O)c5cccs5)cc4)CC3)C2=O)no1 (configuration not stated) | 438*
O=C(Nc1ccccc1N1CCOCC1)c1cc(-c2ccncc2)nc2ccccc12 | 236*
CC1CC/C(=N/Nc2ccccc2)C(=O)N1 (configuration not stated) | -9
Cc1ccc(-n2cccc2/C=C2\C(=N)N3N=C(c4ccco4)SC3=NC2=O)cc1 | 8
Cc1cc(SCC(=O)c2cc3ccccc3o2)nc2ccccc12 | 8
CCn1c(CNC(=O)c2cccs2)nnc1SCC(=O)Nc1ccc(Cl)cc1 | 650*
O=C1C(=O)N(CCN2CCOCC2)C(c2ccncc2)/C1=C(/O)c1ccc2c(c1)OCO2 (configuration not stated) | 4
COc1ccc(-c2nnc(SCC(=O)c3ccc[nH]3)n2-c2ccccc2)cc1 | 0
Cc1nn(Cc2ccc(Cl)cc2Cl)c(C)c1NC(=O)Cn1nc([N+](=O)[O-])c(Cl)c1C | 650*
COc1ccc(C/C(N)=N/OC(C)=O)cc1OC | 8
COc1ccc(CNC(=O)CN2C(=O)NC3(CCCCCC3)C2=O)cc1OC | 244*
Nc1nncn1C(=O)CCCN1C(=O)c2ccccc2C1=O | 269
CC(C)COc1ccc(C(=O)Nc2ccccc2[N+](=O)[O-])cc1 | -8
Cn1nnnc1SCC(=O)NCc1ccccc1 | -93

Source: PubChem (Columbia University Molecular Screening Center)
